This series deals with MS2 coat protein. In words: apparent Kd, MS2 coat protein; higher = weaker binding; RNA-MaP array; FMN 200 µM where present. In short, it runs like this: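 The titrant was SNAP-549-labelled MS2 coat protein, run from 0.7 or 1.5 nM in doubling steps to 3 µM. It was applied to designs transcribed by stalled E. coli RNA polymerase on Illumina sequencing-chip clusters, without ligand first and then with constant ligand, in 100 mM Tris-HCl pH 7.5, 80 mM KCl, 4 mM MgCl2, BSA, DTT, yeast tRNA and Tween-20. The apparent Kd is the median of filtered per-cluster binding-curve fits, with green signal normalised to red-channel RNA signal and control-cluster median Fmax.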

Where [1] appears, read: designed as: OFF switch for flavin mononucleotide, no ligand.
Setting [2] is: ligand present: flavin mononucleotide, designed as: OFF switch for flavin mononucleotide.
Setting [3] is: designed as: ON switch for flavin mononucleotide, no ligand.
Where [4] appears, read: ligand present: flavin mononucleotide, designed as: ON switch for flavin mononucleotide.

For orientation: apparent Kd means the concentration giving half-maximal binding under the conditions of the assay.

As for “AACGAGCAAGAUUAUUAUGAAUAAACAUGAGGAUCACCCAUGUAGGAUAUGCAGUGGAAUACACUGCAGAAGGACAAAAGCUCG”, the “apparent Kd” value reads like this: under setting [1], 6.49 nM; under setting [2], 12.9 nM.

Turning to “GUAGCAUGAUUAGGAUAUUCAGCGAGUAGAUUGACAUGAGGAUCACCCAUGUGGCGAAAGCCGAGGGAGAAGGGAUGAUGCUAC”, the “apparent Kd” value is, setting by setting: under setting [3], 34.9 nM; under setting [4], 25 nM.

With “GUCAUGUGAGGAUAUGUAUUGCGCAUGCCGAAAACAUGGCGGCAGAAGGCACAUGAGGAUCACCCAUGUGGGUU”, the “apparent Kd” value is, setting by setting: under setting [1], 62.7 nM; under setting [2], 34.4 nM.

On to “CUAGCUUGCACAGGAUAUAGGCUCGGAGCUUACAUGAGGAUCACCCAUGUAGUGCGAGUGAAGCACUAGAAGGGUGAUGGGUAG”, for which the “apparent Kd” value by setting is: under setting [3], 40.4 nM; under setting [4], 22.8 nM.

As to “AGAUCAACCACAGGAUAUGGCUAGCAUAGCUAGCCAGAAGGGUGGUCGUAUCCAUGUAAAUACAUGAGGAUCACCCAUGUAUCC”, the “apparent Kd” value runs as follows: under setting [3], 220 nM; under setting [4], 119 nM.

As to “UGAAAUCAUGUAGGAUAUGCAUGGCGAAGCUACGCAGAAGGACAUGAGGAUCACCCAUGUUAUAGCGUCCGAUAAAGGAUGCAA”, the “apparent Kd” value under setting [1] came out at 135 nM and the “apparent Kd” value under setting [2] worked out at 139 nM.

With “CGAUCACAUGUCAGGAUAUGCGAGCUUGUAUCGCCGUAGAAGGGACAUGAGGAUCACCCAUGUCCGAUCAUUCG”, the “apparent Kd” value under setting [1] amounted to 28.3 nM and the “apparent Kd” value under setting [2] came out at 52.1 nM.

For the sequence “CUUUAGUGAGGAUAUCAGUGGUAAUACAAUAGUAUUACUACUGAGAAGGCACAUGAGGAUCACCCAUGUUCCUC”, the “apparent Kd” value by setting is: under setting [1], 26.6 nM; under setting [2], 155 nM.

With “GGUGGACAUGAGGAUCACCCAUGUGAGGAUAUCGGCCGGCUAGUGGCGGCUGGCUUCACGAGAAGGCGCAUAGU”, the “apparent Kd” value under setting [1] was found to be 85.8 nM and the “apparent Kd” value under setting [2] came to 107 nM.

On to “ACAGUAAACGAAGGAUAUGGUUACAUGAGGAUCACCCAUGUAAUGGUUGUGAUAUUGAUUAAGUUCCAGAAGGUCGUAUACUUA”, for which the “apparent Kd” value is, setting by setting: under setting [1], 190 nM; under setting [2], 272 nM.

As to “UGGAUCAAUACAGGAUAUGGUGACGCACAUGAGGAUCACCCAUGUCCGCAGCGUGCUAAGCACGCCCAGAAGGGUAUUAAUUCG”, the “apparent Kd” value came to 885 nM under setting [3] and 90 nM under setting [4].

For the sequence “GCGAUUUUGUAAGGAUAUACACGAGUUUUAAGUGUAGAAGGUACUUACAUGAGGAUCACCCAUGUAUAAAUGUAUAAUGGUCGC”, the “apparent Kd” value stood at 12.4 nM under setting [3] and 9.82 nM under setting [4].

On to “AAAAAGCGAGGAUAUACAUGAGGAUCACCCAUGUAAAAAACAUGGGAUGAAACAUCAUGUAGAAGGCGCAAAAA”, for which the “apparent Kd” value is, setting by setting: under setting [1], 22.6 nM; under setting [2], 26 nM.

For “AAGAUACAUGAGGAUCACCCAUGUGAGGAUAUGUGUAUCCCUAAAAAAGUGUGGGACCACAGAAGGUACUUGGA”, the “apparent Kd” value by setting is: under setting [1], 61.7 nM; under setting [2], 55.4 nM.

Regarding “GCUUCACAUGAGGAUCACCCAUGUUUUCGGAGUCGAGGAUAUGGUCACUGUAAACAGUGGCCAGAAGGCGAGGAGC”, the “apparent Kd” value under setting [3] stood at 18.2 nM and the “apparent Kd” value under setting [4] turned out to be 16.7 nM.

With “GGUGGCUUCACAGGAUAUCCCGAGCCAAACAUGAGGAUCACCCAUGUGCUGGUAUUAAAAUUUGCGGAGAAGGGUGGUUCACGU”, the “apparent Kd” value reads like this: under setting [3], 154 nM; under setting [4], 74.1 nM.

“GUGCCUAACUAGAAGGCCCAAUGCAAAGCAUAGGGAGGAUAUGGGUUUAAUAAAUAAACAUGAGGAUCACCCAUGUGGCACAAA”: the “apparent Kd” value by setting is: under setting [3], 45.5 nM; under setting [4], 10.1 nM.

Consider “GGGUGACAUGAGGAUCACCCAUGUCAGGAUAUGAUACUAUGUACUUCGGUACAUAGUAUCAGAAGGGACAUAAA”, for which the “apparent Kd” value amounted to 104 nM under setting [1] and 27.1 nM under setting [2].

On to “AAAACAUGAGGAUCACCCAUGUAAAGAUCGGUUAAUAGAAGUGAGGAUAUGCUUAAUAUAAGGUAGCAGAAGGCACUGGGUACA”, for which the “apparent Kd” value was determined as 23.3 nM under setting [3] and 25.7 nM under setting [4].

As to “CGUACACAUGAGGAUCACCCAUGUCAGAUUUGGUCAGGAUAUGGGCGGCAUCCGCUAUAGCCAGAAGGGACUGUUG”, the “apparent Kd” value under setting [3] came out at 173 nM and the “apparent Kd” value under setting [4] came to 204 nM.

As for “CUCCGUGGCGAGAAGGACGGAAUUUAAGGUUCUGUAGGAUAUCGAAACAUGAGGAUCACCCAUGUAUUGAUCGGGUGCAGUGUG”, the “apparent Kd” value runs as follows: under setting [1], 26.9 nM; under setting [2], 32.2 nM.

For “ACGUGUCGUGUAGGAUAUGACACAGGAAACUGGUCAGAAGGACAUGAGGAUCACCCAUGUAAAAUGUUCAAGAAUGACGUAUGC”, the “apparent Kd” value came out at 58.6 nM under setting [1] and 105 nM under setting [2].

Turning to “CACUCGUGUCUAGGAUAUGAGUGACAAGCGCGAGAUUUCCUCGCCGCUAGCUCAGAAGGAGACAUGAGGAUCACCCAUGUAAGG”, the “apparent Kd” value runs as follows: under setting [1], 90 nM; under setting [2], 24.4 nM.

Take “AUUUUAUAACAAGGAUAUACUAAACAUGAGGAUCACCCAUGUAAUAUUAUGAGUGAGAGAGAGAAGUAGAAGGUGUAUUAUUUU”: the “apparent Kd” value runs as follows: under setting [1], 102 nM; under setting [2], 128 nM.

As to “AAAACGGCACGUCCCGUGCCAACUACAGAAGGCCAACAUGAGGAUCACCCAUGUACAAACUAGAUGGAGGAUAUGUAGGUUCUA”, the “apparent Kd” value under setting [3] was determined as 6.19 nM and the “apparent Kd” value under setting [4] worked out at 4.24 nM.

For the sequence “GCAAAGCCUGACAUGAGGAUCACCCAUGUUAGAUUGUUAUGUCAGGAUAUUGUCUAGAAACUAGACAAGAAGGGAUGCUUUGCC”, the “apparent Kd” value runs as follows: under setting [3], 734 nM; under setting [4], 51.3 nM.

In the case of “CGCUCAAUAGAGAAGGAAAGAAUCAGAAGGCGUUACAUGAGGAUCACCCAUGUUUUGUAUAGUAACGAGGAUAUGAUAUGAGCG”, the “apparent Kd” value came to 18.9 nM under setting [1] and 15.3 nM under setting [2].

In the case of “AAAUUUAACGAAGGAUAUGCUGACAUGAGGAUCACCCAUGUGUGCUUUGUGUUGCUGAAACGGGAGCAGAAGGUCGUAUACAUA”, the “apparent Kd” value runs as follows: under setting [1], 82.5 nM; under setting [2], 82.5 nM.

Consider “UCUACAUAAAUUCAUCAAUACAGAAAGGAUAUGAGAUACAUGAGGAUCACCCAUGUGCAUGGGAAUUAGAAGGUUCAAUUAGCU”, for which the “apparent Kd” value runs as follows: under setting [1], 94.2 nM; under setting [2], 58.6 nM.

As for “GACUCGCGCACAGGAUAUCCACGGAGCGGACGUGGAGAAGGGUGACAUGAGGAUCACCCAUGUACGUGAGUCUAGAUCACUUCC”, the “apparent Kd” value came out at 67.2 nM under setting [3] and 25 nM under setting [4].

Regarding “UUAAUGUGAGGAUAUCAAGAGAGAAAGAGUAAUGGUAAAUAUGAGAAGGCACAUGAGGAUCACCCAUGUUCUUC”, the “apparent Kd” value is, setting by setting: under setting [1], 15.9 nM; under setting [2], 15.5 nM.

Turning to “UGCGUACAAGCAGACAUGAGGAUCACCCAUGUGGUCUCAUGCGAGGAUAUCGGGAAGGAGGAUUCCGAGAAGGUGCGGUGAGCC”, the “apparent Kd” value runs as follows: under setting [3], 157 nM; under setting [4], 39.6 nM.

Turning to “AGAAUUGGUAGAUAAAAGGUCACACAGGAUAUACUCCCAACAUGAGGAUCACCCAUGUACUGGCGGUAGAAGGGUGGGAUCCUC”, the “apparent Kd” value came to 33.6 nM under setting [3] and 8.52 nM under setting [4].

Regarding “UUAAAUCGAAACAUGAGGAUCACCCAUGUGUUGUAAUUAACAUAGGAUAUGUAAAUACUUUUUUAAUAGAAGGAUGAUAAUACU”, the “apparent Kd” value runs as follows: under setting [3], 17 nM; under setting [4], 12.9 nM.

For “UAGGAGUACGUAGGAUAUGUAGGAUAUUCCUACAUGAGGAUCACCCAUGUAUGCAUGGAAGAAGGACAGAAGGACGUGCUCCUU”, the “apparent Kd” value runs as follows: under setting [3], 200 nM; under setting [4], 13.2 nM.

Take “UGGAUGUAGGAGAAGGAGGACUUCAUGAGGAUCACCCAUGUGUUAGGACUUAGGAUAUUUGACGACAUGAGGAUCACCCAUGUG”: the “apparent Kd” value is 63.6 nM under setting [3] and 58.4 nM under setting [4].

For the sequence “UUCUUACAUGAGGAUCACCCAUGUGUUGUCGUGGGAGGAUAUCCUUGUUCGGUGGCGUUGGGAGAAGGCCUAUGUU”, the “apparent Kd” value by setting is: under setting [3], 39.3 nM; under setting [4], 73.2 nM.

Turning to “AAGUCGAGCGUGAGGAUAUCGUUCGAACGACAGAACGAGAAGGCACAUGAGGAUCACCCAUGUGAUUAAGUUCA”, the “apparent Kd” value under setting [1] stood at 15.8 nM and the “apparent Kd” value under setting [2] was 18.6 nM.

For the sequence “GCUGGACAAGGAUAUACAUAACGUGCUUCGGCACGAGAUCUACAUGAGGAUCACCCAUGUAGAAGGUGUCCAGC”, the “apparent Kd” value is, setting by setting: under setting [1], 14.8 nM; under setting [2], 29.2 nM.

Consider “UAUAUAUAGUAAGGAUAUGUAUUAAUUUUAUUAACAGAAGGUACUGACAUGAGGAUCACCCAUGUUUUAGUGUGGGCAUGUAGA”, for which the “apparent Kd” value under setting [1] was 84.2 nM and the “apparent Kd” value under setting [2] was found to be 149 nM.

Turning to “UGUCGGAGCAGAGGAUAUUACAUGAGGAUCACCCAUGUAUCAACCAAUAGCUGGAAACAGCAAUGUAAGAAGGCUGCUCCGACA”, the “apparent Kd” value by setting is: under setting [1], 7.54 nM; under setting [2], 19.8 nM.

For “AACAGCACAGGAUAUACAUGAGGAUCACCCAUGUGAGAAUUAAGUAGAUUGCCACAGAGUAGAAGGGUGCUGGA”, the “apparent Kd” value by setting is: under setting [1], 53.7 nM; under setting [2], 104 nM.

Take “AGUGGUGGAGGAUAUACAUGAGGAUCACCCAUGUAAAUCACACAUGUGGUCAAAGCAUGUAGAAGGCCACUACA”: the “apparent Kd” value under setting [1] stood at 99.6 nM and the “apparent Kd” value under setting [2] came to 109 nM.

With “GUCGGAAACGACAAAGUAGCAUAGGAGGAUAUUCAUUAAAACAUGAGGAUCACCCAUGUAAAUUGGGAGAAGGCCUAUGCUACA”, the “apparent Kd” value under setting [3] was found to be 17.8 nM and the “apparent Kd” value under setting [4] was found to be 5.26 nM.

With “GUUCUUCCUGUGAGGAUAUCCAUGUUUCGGUUUGUGGAGAAGGUACAUGAGGAUCACCCAUGUCACCCGCGUUU”, the “apparent Kd” value was found to be 14.1 nM under setting [1] and 15.8 nM under setting [2].

In the case of “GGGUCAUAUGUUAGGAUAUUGGAGGCAAGUGCCGUUAAGAAGGAACAUGAGGAUCACCCAUGUCUAACUGACUU”, the “apparent Kd” value by setting is: under setting [1], 34.5 nM; under setting [2], 66 nM.

“AAAUCUGCUGAGGAUAUGAUGACUGAGAGGUCAUCAGAAGGCGGUACAUGAGGAUCACCCAUGUCUAUGGGCAA”: the “apparent Kd” value is 310 nM under setting [1] and 659 nM under setting [2].

In the case of “AAACCUAUAGGAUAUACAUGAGGAUCACCCAUGUUGCGAUUUUUUAGGUAACAGAUCCGUAGAAGGGUAGGGCA”, the “apparent Kd” value by setting is: under setting [1], 29.7 nM; under setting [2], 46.9 nM.

The values above are taken from the EternaBench riboswitch data.
